ChEMBL document CHEMBL1137078, “Carbamoylphosphonates, a new class of in vivo active matrix metalloproteinase inhibitors. 1. Alkyl- and cycloalkylcarbamoylphosphonic acids” (J Med Chem, 2004)
Calls of active or inactive are those of the source. The calls are words filed in the database; no cut-off is given here.

Tests used:
Homo sapiens = organism: Homo sapiens; test: In vitro inhibition of endothelial capillary tube formation by the compound at 50 uM concentration; type: functional
Method in brief: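 Endothelial cells plated on a thin Matrigel layer with angiogenic factor (bFGF/VEGF), incubated 4-6 h to form tubelike structures. Compounds added at 5 concentrations (100, 50, 25, 10, 5 µM). Tube formation quantified by image analysis. Value is % inhibition at 50 µM.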

Stromelysin-1 = Stromelysin-1 (Homo sapiens, UniProt P08254); test: In vitro inhibitory activity against recombinant matrix metalloprotease-3 was determined
Method in brief: (§1)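 Commercial recombinant MMP-1, -2, -3, -8 or -9 at four levels (1-50 ng) incubated 3 h with their respective substrates. Compounds at four to six concentrations (0.1-100 µM). Colorimetric change read on an ELISA reader. IC50 calculated from the kinetic data.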

[1] = target: 72 kDa type IV collagenase (Homo sapiens, UniProt P08253); test: In vitro inhibitory activity against recombinant matrix metalloprotease-2 was determined; method in brief: as §1
[2] = target: Matrix metalloproteinase-9 (Homo sapiens, UniProt P14780); test: In vitro inhibitory activity against recombinant matrix metalloprotease-9 was determined; method in brief: as §1
B16-F10 = test: Inhibition of lung metastasis formation after 3 weeks treatment with 50 mg/kg of compound in mice injected with 50000 B16F10 tumor cells into the tail vein; type: functional; details: Mus musculus, 504 h
Method in brief: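 Experimental metastasis in mice: 50 000 B16F10 melanoma cells injected into the tail vein. Compound given ip daily at 50 mg/kg for 3 weeks. Mice sacrificed at day 21, lungs fixed, and surface tumor foci counted. Value is % inhibition of lung metastasis formation.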

Interstitial collagenase = target: T1, Interstitial collagenase (Homo sapiens, UniProt P03956); test: In vitro inhibitory activity against recombinant matrix metalloprotease-1 was determined; method in brief: as §1
T1 sequence (P03956 whole entry): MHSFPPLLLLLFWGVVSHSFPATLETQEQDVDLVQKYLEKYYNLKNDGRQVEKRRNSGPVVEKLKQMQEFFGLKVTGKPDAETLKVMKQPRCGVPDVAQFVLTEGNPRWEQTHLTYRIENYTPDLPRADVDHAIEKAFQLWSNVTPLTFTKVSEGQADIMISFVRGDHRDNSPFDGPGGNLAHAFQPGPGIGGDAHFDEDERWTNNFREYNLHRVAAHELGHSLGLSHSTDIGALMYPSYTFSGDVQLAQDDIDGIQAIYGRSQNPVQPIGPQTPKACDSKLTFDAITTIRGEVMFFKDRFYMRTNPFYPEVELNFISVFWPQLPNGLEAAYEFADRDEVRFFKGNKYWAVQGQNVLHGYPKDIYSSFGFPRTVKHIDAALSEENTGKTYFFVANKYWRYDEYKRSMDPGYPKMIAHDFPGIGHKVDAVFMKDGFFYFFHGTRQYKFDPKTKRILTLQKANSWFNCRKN

Neutrophil collagenase = Neutrophil collagenase (Homo sapiens, UniProt P22894); test: In vitro inhibitory activity against recombinant matrix metalloprotease-8 was determined; method in brief: as §1
NIH3T3 = test: In vitro inhibition of invasion of NIH 3T3 cells across the reconstituted basement membrane by the compound at 50 uM concentration in Boyden chamber chemoinvasion assay; Inactive; type: functional, cell-based; details: Mus musculus

Chain of Neutrophil collagenase (P22894 whole entry): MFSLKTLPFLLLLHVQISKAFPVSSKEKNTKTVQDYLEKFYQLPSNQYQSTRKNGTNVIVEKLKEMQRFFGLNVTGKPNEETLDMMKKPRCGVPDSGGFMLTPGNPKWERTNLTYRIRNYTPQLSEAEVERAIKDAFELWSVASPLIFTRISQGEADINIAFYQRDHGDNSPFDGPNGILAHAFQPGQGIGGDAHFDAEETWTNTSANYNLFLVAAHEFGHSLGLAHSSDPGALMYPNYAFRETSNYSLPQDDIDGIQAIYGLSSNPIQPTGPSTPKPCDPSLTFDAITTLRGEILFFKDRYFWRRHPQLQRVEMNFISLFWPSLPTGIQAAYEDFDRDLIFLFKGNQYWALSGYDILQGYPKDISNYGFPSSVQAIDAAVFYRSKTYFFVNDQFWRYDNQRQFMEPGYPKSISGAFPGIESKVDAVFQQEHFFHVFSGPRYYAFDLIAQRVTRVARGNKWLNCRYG
Chain of Matrix metalloproteinase-9 (P14780 whole entry): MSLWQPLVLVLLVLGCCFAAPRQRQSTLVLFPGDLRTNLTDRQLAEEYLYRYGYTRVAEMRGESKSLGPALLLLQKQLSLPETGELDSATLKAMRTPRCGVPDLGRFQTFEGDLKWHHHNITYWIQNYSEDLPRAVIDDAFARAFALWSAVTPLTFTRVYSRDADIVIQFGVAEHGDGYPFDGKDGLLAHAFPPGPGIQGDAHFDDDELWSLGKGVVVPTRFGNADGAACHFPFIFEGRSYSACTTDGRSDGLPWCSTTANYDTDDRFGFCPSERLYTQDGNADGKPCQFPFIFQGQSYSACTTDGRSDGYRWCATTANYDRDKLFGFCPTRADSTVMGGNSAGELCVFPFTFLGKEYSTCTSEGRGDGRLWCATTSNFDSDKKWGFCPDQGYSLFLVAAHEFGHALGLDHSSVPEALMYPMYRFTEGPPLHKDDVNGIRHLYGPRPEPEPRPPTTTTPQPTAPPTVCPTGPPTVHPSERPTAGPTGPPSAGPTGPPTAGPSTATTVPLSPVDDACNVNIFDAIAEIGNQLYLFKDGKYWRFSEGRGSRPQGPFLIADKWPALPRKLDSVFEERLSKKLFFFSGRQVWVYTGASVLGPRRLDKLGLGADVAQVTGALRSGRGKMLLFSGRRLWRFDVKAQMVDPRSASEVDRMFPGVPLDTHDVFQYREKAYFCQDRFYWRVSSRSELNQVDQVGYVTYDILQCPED
Chain of 72 kDa type IV collagenase (P08253 whole entry): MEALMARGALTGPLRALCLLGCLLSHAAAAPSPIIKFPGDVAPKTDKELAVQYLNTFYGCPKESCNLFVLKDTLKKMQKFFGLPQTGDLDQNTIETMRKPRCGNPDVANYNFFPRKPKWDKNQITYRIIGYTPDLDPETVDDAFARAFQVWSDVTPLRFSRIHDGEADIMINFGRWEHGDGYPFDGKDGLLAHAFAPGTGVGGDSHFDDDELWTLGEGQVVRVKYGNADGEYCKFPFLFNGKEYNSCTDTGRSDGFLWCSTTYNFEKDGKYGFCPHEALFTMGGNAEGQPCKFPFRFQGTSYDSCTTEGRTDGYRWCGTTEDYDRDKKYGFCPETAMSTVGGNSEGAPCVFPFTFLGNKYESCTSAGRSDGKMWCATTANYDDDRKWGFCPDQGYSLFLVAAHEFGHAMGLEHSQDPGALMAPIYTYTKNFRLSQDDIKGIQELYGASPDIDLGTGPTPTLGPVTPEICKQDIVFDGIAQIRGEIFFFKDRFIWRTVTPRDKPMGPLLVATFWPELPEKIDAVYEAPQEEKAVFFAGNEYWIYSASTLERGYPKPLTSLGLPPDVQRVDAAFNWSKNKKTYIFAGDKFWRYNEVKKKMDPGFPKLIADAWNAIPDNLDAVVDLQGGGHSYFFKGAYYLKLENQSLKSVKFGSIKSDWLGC
Chain of Stromelysin-1 (P08254 whole entry): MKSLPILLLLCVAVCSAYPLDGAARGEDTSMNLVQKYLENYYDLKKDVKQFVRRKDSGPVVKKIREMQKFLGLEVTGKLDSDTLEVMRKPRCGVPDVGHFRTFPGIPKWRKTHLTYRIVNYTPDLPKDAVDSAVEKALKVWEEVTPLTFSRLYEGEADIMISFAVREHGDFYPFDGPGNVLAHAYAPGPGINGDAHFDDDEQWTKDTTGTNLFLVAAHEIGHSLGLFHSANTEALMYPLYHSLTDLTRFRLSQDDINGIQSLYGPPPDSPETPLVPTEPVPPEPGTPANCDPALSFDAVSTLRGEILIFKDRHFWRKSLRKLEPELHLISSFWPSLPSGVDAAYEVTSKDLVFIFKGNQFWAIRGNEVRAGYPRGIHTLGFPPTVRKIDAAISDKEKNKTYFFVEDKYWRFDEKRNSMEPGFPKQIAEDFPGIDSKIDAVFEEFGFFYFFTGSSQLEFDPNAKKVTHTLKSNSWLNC

| Compound | inhibition (Homo sapiens) [%] | IC50 (Stromelysin-1) [µM] | IC50 [1] [µM] | IC50 [2] [µM] | inhibition in vivo at 50 mg/kg (B16-F10) [%] | IC50 (Interstitial collagenase) [µM] | IC50 (Neutrophil collagenase) [µM] | inhibition (NIH3T3) |
| --- | --- | --- | --- | --- | --- | --- | --- | --- |
| CC(C)NC(=O)P(=O)(O)O [(ISOPROPYLAMINO)CARBONYLPHOSPHONIC ACID] | 55 | > 100 | 1 | 2 | 40 | 50 | 50 | – |
| CCN(CC)C(=O)P(=O)(O)O [(DIETHYLAMINO)CARBONYLPHOSPHONIC ACID] | – | 30 | 1 | > 100 | – | 30 | 70 | inactive |
| O=C(N1CCOCC1)P(=O)(O)O | – | 1 | > 100 | > 100 | – | 50 | 30 | inactive |
| CC(C)CNC(=O)P(=O)(O)O.NC1CCCCC1 [CYCLOHEXANAMINIUM HYDROGEN (ISOBUTYLAMINO)CARBONYLPHOSPHONATE] | – | > 100 | > 100 | > 100 | – | 40 | 1 | inactive |
| O=C(NC1CCCC1)P(=O)(O)O [(CYCLOPENTYLAMINO)CARBONYLPHOSPHONIC ACID] | 70 | > 100 | – | > 100 | 72 | 0.5 | > 100 | – |
| CCCCNC(=O)P(=O)(O)O [SODIUM HYDROGEN (BUTYLAMINO)CARBONYLPHOSPHONATE] | 20 | > 100 | 2 | > 100 | – | 25 | > 100 | – |
| CCCNC(=O)P(=O)(O)O [(PROPYLAMINO)CARBONYLPHOSPHONIC ACID] | – | 50 | 0.3 | 20 | – | 20 | > 100 | – |
| CCNC(=O)P(=O)(O)O [(ETHYLAMINO)CARBONYLPHOSPHONIC ACID] | – | 100 | 5 | 3 | – | 50 | 30 | – |
| O=C(N1CCCCC1)P(=O)(O)O | – | 90 | 1 | 0.5 | – | 70 | > 100 | inactive |
| O=C(NC1CC1)P(=O)(O)O [(CYCLOPROPYLAMINO)CARBONYLPHOSPHONIC ACID] | – | > 100 | 0.5 | > 100 | – | > 100 | 0.2 | – |
| O=C(NCCc1ccccc1)P(=O)(O)O [PHENETHYLCARBAMOYLPHOSPHONIC ACID] | – | 90 | 20 | > 100 | – | 80 | > 100 | – |
| O=C(NCC1CCCCC1)P(=O)(O)O [CYCLOHEXYLMETHYLCARBAMOYLPHOSPHONIC ACID] | 53 | 1 | – | – | 69 | 30 | 80 | – |
| O=C(NC1CCCCCC1)P(=O)(O)O [(CYCLOHEPTYLAMINO)CARBONYLPHOSPHONIC ACID] | 45 | > 100 | 4 | > 100 | 69 | > 100 | > 100 | – |
| O=C(NC1CCCCC1)P(=O)(O)O [(CYCLOHEXYLAMINO)CARBONYLPHOSPHONIC ACID] | 50 | 3 | – | > 100 | 37 | 0.1 | > 100 | – |
| O=C(NC1CCCCCCC1)P(=O)(O)O [(CYCLOOCTYLAMINO)CARBONYLPHOSPHONIC ACID] | 25 | > 100 | 1 | > 100 | – | > 100 | 4 | – |
| CCC(C)NC(=O)P(=O)(O)O (configuration not stated) | 20 | 80 | 3 | > 100 | – | 40 | > 100 | – |
| O=C(NC1CCC1)P(=O)(O)O [(CYCLOBUTYLAMINO)CARBONYLPHOSPHONIC ACID] | – | > 100 | 0.15 | > 100 | 60 | > 100 | 0.04 | – |
| CCOP(=O)(O)C(=O)NC1CCCCC1 [LITHIUM ETHYL (CYCLOHEXYLAMINO)CARBONYLPHOSPHONATE] | – | > 100 | 30 | > 100 | – | 1.5 | > 100 | – |
| CCCCN(CCCC)C(=O)P(=O)(O)O [(DIBUTYLAMINO)CARBONYLPHOSPHONIC ACID] | – | 30 | 50 | > 100 | – | 70 | 90 | inactive |
| CC(C)CCNC(=O)P(=O)(O)O.NC1CCCCC1 | – | > 100 | 30 | > 100 | – | > 100 | 50 | inactive |
| CCC(CC)NC(=O)P(=O)(O)O | – | > 100 | 3 | > 100 | – | 80 | 10 | – |
| CNC(=O)P(=O)(O)O [(METHYLAMINO)CARBONYLPHOSPHONIC ACID] | – | 90 | 0.02 | > 100 | 55 | > 100 | 20 | – |
